Consider 20 compounds from ChEMBL document CHEMBL1145195 (J Med Chem, 2005).

The target in series [1] is T1, Coagulation factor X (Homo sapiens, UniProt P00742). Briefly: Binding affinity against human Coagulation factor Xa.
Target sequence in this assay (P00742 41-179 limits assumed): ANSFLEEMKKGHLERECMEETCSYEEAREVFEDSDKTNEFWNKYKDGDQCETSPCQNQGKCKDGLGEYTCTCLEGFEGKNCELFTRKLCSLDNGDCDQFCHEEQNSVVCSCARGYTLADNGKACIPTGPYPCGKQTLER
Target sequence in this assay (P00742 235-488 limits assumed): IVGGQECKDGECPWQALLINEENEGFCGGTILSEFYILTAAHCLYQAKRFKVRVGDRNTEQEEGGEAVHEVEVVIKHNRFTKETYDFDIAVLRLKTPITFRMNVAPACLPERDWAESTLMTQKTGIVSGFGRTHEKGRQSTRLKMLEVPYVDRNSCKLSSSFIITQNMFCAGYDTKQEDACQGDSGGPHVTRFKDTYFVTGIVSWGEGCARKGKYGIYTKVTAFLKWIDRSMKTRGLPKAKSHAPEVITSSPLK
Series [2] concerns Caco-2. Briefly: Apparent cell permeability in Caco-2 cell line. It counts as functional, cell-based. The following applies: Homo sapiens. (Caco-2 monolayers are a common model of the intestinal barrier.)
The target of the next series is Prothrombin (Homo sapiens, UniProt P00734). Put plainly: Binding affinity against human thrombin.
A further series addresses Serine protease 1 (Homo sapiens, UniProt P07477). Briefly: Binding affinity determined against human trypsin.
Series [3] is described as follows: Activated partial thromboplastin time was determined in human plasma. Type of series: functional. In outline:
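Pooled human plasma obtained by centrifugation at 2000g for 10 min, kept on ice. Inhibitor taken from a 10 mM DMSO stock, diluted in plasma, held on ice. Five to seven concentrations, each in duplicate. Alexin aPTT reagent added after plasma warmed 1 min at 37 °C. Clotting time compared with control plasma; the concentration doubling aPTT is reported.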

For a further series, the target named is Coagulation factor IX (Homo sapiens, UniProt P00740). Briefly: Binding affinity against human Coagulation factor IX.
Coagulation factor IX, sequence (P00740 47-191 limits assumed): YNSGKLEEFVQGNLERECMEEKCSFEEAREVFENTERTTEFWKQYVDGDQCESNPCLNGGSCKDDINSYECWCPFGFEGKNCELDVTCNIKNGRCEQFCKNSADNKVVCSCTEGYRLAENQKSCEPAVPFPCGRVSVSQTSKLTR
Coagulation factor IX, sequence (P00740 227-461 limits assumed): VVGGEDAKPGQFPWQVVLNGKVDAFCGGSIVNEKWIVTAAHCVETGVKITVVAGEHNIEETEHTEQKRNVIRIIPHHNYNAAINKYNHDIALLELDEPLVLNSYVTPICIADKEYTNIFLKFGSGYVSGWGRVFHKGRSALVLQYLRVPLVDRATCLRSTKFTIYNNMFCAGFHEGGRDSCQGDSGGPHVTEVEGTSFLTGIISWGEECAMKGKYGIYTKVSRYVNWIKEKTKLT
The target of series [4] is Urokinase-type plasminogen activator (Homo sapiens, UniProt P00749). Briefly: Binding affinity determined against human urokinase.
Another series addresses Chymotrypsinogen B (Homo sapiens, UniProt P17538). Put plainly: Binding affinity determined against human Chymotrypsin. In outline:
(§1)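 Absorbance at 405 nm followed for 30 min. Percent activity taken from rates against no-inhibitor controls, then converted to Ki using Km and substrate concentration. Run in duplicate alongside internal standards.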

For series [5], the target named is Vitamin K-dependent protein C (Homo sapiens, UniProt P04070). Briefly: Binding affinity determined against human activated protein C. The essentials: as §1
Vitamin K-dependent protein C, sequence (P04070 43-197 limits assumed): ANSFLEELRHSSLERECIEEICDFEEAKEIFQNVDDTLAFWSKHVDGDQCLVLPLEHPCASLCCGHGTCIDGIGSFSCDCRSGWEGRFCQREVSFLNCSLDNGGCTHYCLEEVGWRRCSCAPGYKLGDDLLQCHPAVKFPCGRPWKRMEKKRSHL
Vitamin K-dependent protein C, sequence (P04070 212-461 limits assumed): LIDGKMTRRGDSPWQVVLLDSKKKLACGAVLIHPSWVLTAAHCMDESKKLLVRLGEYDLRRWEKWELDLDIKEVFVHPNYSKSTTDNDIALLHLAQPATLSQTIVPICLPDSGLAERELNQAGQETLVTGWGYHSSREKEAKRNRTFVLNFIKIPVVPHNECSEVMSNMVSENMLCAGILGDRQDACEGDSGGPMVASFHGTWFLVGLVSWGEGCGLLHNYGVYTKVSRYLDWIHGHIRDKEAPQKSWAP
Series [6] in a line: Oral bioavailability in dogs at 0.2 mg/kg (n=2). The following applies: dog, in vivo. It counts as ADME, organism-based, Canis lupus familiaris. In outline: (§2)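 Dog pharmacokinetics with compounds given as TFA salts in an N-in-1 (cassette) format, at 0.4 mg/kg intravenously and 0.2 mg/kg orally.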
In another series the target is T2, Coagulation factor VII (Homo sapiens, UniProt P08709).
T2 sequence (P08709 whole entry): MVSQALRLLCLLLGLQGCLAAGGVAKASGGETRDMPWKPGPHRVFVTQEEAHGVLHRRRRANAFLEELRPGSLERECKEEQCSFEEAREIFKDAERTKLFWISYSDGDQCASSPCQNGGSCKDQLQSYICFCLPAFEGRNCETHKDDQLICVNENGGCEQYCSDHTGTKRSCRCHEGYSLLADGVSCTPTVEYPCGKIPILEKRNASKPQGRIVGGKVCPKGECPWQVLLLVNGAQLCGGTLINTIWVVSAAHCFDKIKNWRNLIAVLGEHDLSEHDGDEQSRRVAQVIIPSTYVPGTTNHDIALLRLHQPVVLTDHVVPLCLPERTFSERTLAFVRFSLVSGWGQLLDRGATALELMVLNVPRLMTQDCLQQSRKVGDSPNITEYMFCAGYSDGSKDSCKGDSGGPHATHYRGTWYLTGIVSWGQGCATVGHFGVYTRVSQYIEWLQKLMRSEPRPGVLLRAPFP
Put plainly: Binding affinity against human Coagulation factor VII.

A short description of series [7]: Binding affinity of compound was determined against rabbit plasma protein. Type of series: ADME, cell-free, Oryctolagus cuniculus. The essentials: (§3)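 Human or rabbit plasma protein binding determined by equilibrium dialysis.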
Series [8] can be described thus: Binding affinity against human plasma protein was determined. It counts as ADME, cell-free. The essentials:
as §3

A short description of series [9]: Half life in dogs upon 0.4 mg/kg intravenous administration. The settings on record: dog, in vivo. It counts as ADME, organism-based, Canis lupus familiaris. More on the design: dose 0.4 mg/kg, route intravenous. In outline:
(§4)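 Dogs dosed with the compounds as TFA salts in an N-in-1 (cassette) format, 0.4 mg/kg intravenously and 0.2 mg/kg orally.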

A further series has as its target Coagulation factor XI (Homo sapiens, UniProt P03951). Briefly: Binding affinity determined against coagulation factor XI. The essentials:
as §1

Series [10] can be described thus: Steady state volume of distribution in dogs upon 0.4 mg/kg intravenous administration. It counts as ADME, organism-based, Canis lupus familiaris. More on the design: dose 0.4 mg/kg, route intravenous. The settings on record: dog, in vivo, read-out: Vdss. In outline: as §4
Series [11] can be described thus: Oral bioavailability of compound was determined in dogs upon 0.2 mg/kg administration. Type of series: ADME, organism-based, Canis lupus familiaris. The settings on record: dog, in vivo. The essentials: as §4
Series [12] concerns Caco-2. Put plainly: Apparent permeability in Caco-2 (human carcinoma) cells.
Series [13] is described as follows: Steady state volume of distribution in dogs at 0.4 mg/kg intravenous administration. It counts as ADME, organism-based, Canis lupus familiaris. More on the design: dose 0.4 mg/kg, route intravenous. The settings on record: dog, in vivo, read-out: Vdss. The essentials:
as §2

Series [14] is described as follows: Binding affinity of compound was determined against human plasma protein. It counts as ADME, cell-free. The essentials:
as §3

The nature of series [15]: Clearance in dogs at 0.4 mg/kg intravenous administration. It counts as ADME, organism-based, Canis lupus familiaris. On the set-up: dose 0.4 mg/kg, route intravenous. The following applies: dog, in vivo. The essentials: as §2
Series [16] can be described thus: Oral bioavailability of compound was determined in dogs upon administration of 0.2 mg/kg. It counts as ADME, organism-based, Canis lupus familiaris. The settings on record: dog, in vivo. In outline: as §2
Series [17] can be described thus: Half life period in dogs at 0.4 mg/kg intravenous administration. It counts as ADME, organism-based, Canis lupus familiaris. On the set-up: dose 0.4 mg/kg, route intravenous. The settings on record: dog, in vivo. In outline:
as §2

Series [18] deals with T1, Coagulation factor X. Briefly: Binding affinity against blood clotting factor X.
Target sequence in this assay (P00742 whole entry, looked up): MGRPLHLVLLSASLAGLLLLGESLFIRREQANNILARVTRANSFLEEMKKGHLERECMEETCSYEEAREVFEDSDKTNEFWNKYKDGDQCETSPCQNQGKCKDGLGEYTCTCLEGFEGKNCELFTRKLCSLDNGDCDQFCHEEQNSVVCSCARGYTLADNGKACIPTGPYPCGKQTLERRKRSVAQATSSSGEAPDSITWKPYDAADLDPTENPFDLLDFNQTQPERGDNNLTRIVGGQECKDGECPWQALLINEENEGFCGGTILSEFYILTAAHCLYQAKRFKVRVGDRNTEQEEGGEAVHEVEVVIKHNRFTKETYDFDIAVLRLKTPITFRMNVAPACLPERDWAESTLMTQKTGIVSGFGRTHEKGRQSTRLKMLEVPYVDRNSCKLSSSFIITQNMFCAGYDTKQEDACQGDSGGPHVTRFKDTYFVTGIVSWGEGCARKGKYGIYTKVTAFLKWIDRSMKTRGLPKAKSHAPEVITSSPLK

For orientation: Ki means the equilibrium dissociation constant of an inhibitor or competing ligand from its target. The low end stands for higher affinity, the high end for lower affinity. What is called bioavailability is the share of a dose that reaches the circulation, judged against a reference dose that is usually intravenous. A lower bioavailability goes with poor availability. One may read the half-life as the time needed for the level to fall by half in the phase considered. Low values mean rapid decline, high ones slow decline. One may read the clearance as the volume of plasma or blood freed of the substance per unit of time. A lower clearance goes with inefficient removal.

A value given as a limit tells only on which side of the number the result lay.

Serine protease 1, sequence (P07477 whole entry): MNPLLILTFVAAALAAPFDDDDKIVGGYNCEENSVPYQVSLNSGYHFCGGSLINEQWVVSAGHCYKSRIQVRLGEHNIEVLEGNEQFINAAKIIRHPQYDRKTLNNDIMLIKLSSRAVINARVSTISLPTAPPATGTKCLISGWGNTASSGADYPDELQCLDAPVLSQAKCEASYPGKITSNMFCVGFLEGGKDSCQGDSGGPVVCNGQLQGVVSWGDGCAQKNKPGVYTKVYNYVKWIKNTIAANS
Chymotrypsinogen B, sequence (P17538 34-164 limits assumed, other chains not shown): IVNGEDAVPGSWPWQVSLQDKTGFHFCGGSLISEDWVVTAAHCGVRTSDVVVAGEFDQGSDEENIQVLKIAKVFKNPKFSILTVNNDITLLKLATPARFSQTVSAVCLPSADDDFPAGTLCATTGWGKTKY
Chymotrypsinogen B, sequence (P17538 167-263 limits assumed, other chains not shown): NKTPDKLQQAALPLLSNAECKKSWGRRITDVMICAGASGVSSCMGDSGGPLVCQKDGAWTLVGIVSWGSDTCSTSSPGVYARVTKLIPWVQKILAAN
Coagulation factor XI, sequence (P03951 19-387 limits assumed): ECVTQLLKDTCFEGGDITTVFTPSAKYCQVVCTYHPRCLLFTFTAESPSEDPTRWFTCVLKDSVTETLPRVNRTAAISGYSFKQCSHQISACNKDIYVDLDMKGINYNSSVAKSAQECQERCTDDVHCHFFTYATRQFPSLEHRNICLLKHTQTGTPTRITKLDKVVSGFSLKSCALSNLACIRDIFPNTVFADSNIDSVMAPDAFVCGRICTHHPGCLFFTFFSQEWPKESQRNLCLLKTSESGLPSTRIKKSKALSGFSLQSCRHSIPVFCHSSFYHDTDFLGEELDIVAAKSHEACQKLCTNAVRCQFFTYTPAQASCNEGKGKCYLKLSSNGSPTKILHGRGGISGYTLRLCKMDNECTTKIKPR
Coagulation factor XI, sequence (P03951 388-625 limits assumed): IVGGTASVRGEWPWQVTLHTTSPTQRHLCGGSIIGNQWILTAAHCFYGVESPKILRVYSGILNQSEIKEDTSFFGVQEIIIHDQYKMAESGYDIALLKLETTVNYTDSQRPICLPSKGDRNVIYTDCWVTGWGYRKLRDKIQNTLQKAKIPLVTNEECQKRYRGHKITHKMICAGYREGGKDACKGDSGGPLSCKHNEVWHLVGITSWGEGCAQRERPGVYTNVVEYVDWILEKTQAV

In turn, `Cc1nccn1-c1ccc(NC(=O)c2cc(C(F)(F)F)nn2-c2ccc3onc(N)c3c2)c(C#N)c1` gave a Ki at Coagulation factor X [1] of 0.52 nM. In addition, the Permeability with Caco-2 [2] was less than 1e-07 cm/s.
Regarding `Cc1nccn1-c1ccc(NC(=O)c2cc(C(F)(F)F)nn2-c2ccc3onc(N)c3c2)c(-n2ccnc2C)c1`, the Ki came out at 1.6 nM on Coagulation factor X [1] and 800 nM at Prothrombin.
At Coagulation factor X [1], `CC(C)c1nccn1-c1ccc(NC(=O)c2cc(C(F)(F)F)nn2-c2ccc3onc(N)c3c2)c(F)c1` came in with a Ki of 1.6 nM.
Consider `Nc1noc2ccc(-n3nc(C(F)(F)F)cc3C(=O)Nc3ccc(C(=O)N4CCCC4)cc3F)cc12`, for which the Ki is 0.92 nM on Coagulation factor X [1], greater than 5.2 µM on Serine protease 1 and 8000 nM at Prothrombin. Moreover, the “concentration doubling aPTT” value in [3] worked out at 13.8 µM. In addition, the Permeability in the series on Caco-2 [2] amounted to 2.49e-05 cm/s.
Regarding `CS(=O)(=O)c1ccccc1-c1ccc(NC(=O)c2cc(C(F)(F)F)nn2-c2ccc3onc(N)c3c2)c(F)c1`, the inhibition constant (Ki) is 3.5 µM at Coagulation factor IX; 0.09 nM on Coagulation factor X [1]; greater than 5.2 µM on Serine protease 1; 16 µM in series [4]; 6300 nM at Prothrombin; 2300 nM on Chymotrypsinogen B. In addition, the Ki is 28 µM in series [5] and greater than 15 µM at Coagulation factor VII. In addition, in the series with Caco-2 [2], the Permeability was less than 1e-07 cm/s. The same compound displayed a bioavailability in [6] of 2%.
For the compound `Cc1nccn1-c1ccc(NC(=O)c2cc(C(F)(F)F)nn2-c2ccc3onc(N)c3c2)cc1`, the Ki worked out at 0.6 nM at Coagulation factor X [1] and 1100 nM on Prothrombin. In addition, the Permeability with Caco-2 [2] was found to be 8.2e-07 cm/s.
On to `CS(=O)(=O)c1ccccc1-c1ccc(NC(=O)c2cc(C(F)(F)F)nn2-c2cccc(CN)c2)c(F)c1`, for which the results for the Ki (in [4]; at Chymotrypsinogen B) were greater than 17 µM and greater than 17000 nM, respectively. The ID50 in the series filed under Oryctolagus cuniculus stood at 1.1 µmol/kg/h.
On to `CN(C)Cc1nccn1-c1ccc(NC(=O)c2cc(C(F)(F)F)nn2-c2ccc3onc(N)c3c2)c(F)c1.Cl` [RAZAXABAN HYDROCHLORIDE], for which the Binding was determined as 93.4% in [7] and 90.5% in series [8]. In series [9], this compound had a half-life of 204 min. Besides, the Ki in series [5] is 19.7 µM; at Coagulation factor XI, greater than 12 µM. The Vd in series [10] turned out to be 5.3 L/kg. This compound also registered a bioavailability in series [11] of 84%. In the series listed under Oryctolagus cuniculus, this compound registered an ID50 of 1.6 µmol/kg/h. For the same compound, the Permeability with Caco-2 [12] was 5.56e-06 cm/s.
Turning to `NCc1nccn1-c1ccc(NC(=O)c2cc(C(F)(F)F)nn2-c2ccc3onc(N)c3c2)c(F)c1`, the values for the Ki at Coagulation factor X [1] and at Prothrombin were 3 nM and 3500 nM, respectively.
On to `Nc1noc2ccc(-n3nc(C(F)(F)F)cc3C(=O)Nc3ccc(N4CCOCC4)cc3F)cc12`, for which the Ki was 6.3 nM at Coagulation factor X [1], greater than 5.2 µM on Serine protease 1 and 20000 nM on Prothrombin.
On to `Nc1noc2ccc(-n3nc(C(F)(F)F)cc3C(=O)Nc3ccc(-n4ccnc4CO)cc3F)cc12`, for which the Ki turned out to be 1 nM at Coagulation factor X [1] and 1700 nM at Prothrombin. Further, the Permeability in the series with Caco-2 [2] is 1e-07 cm/s.
Turning to `Cc1nccn1-c1ccc(NC(=O)c2cc(C(F)(F)F)nn2-c2ccc3onc(N)c3c2)c(C(N)=O)c1`, the Ki on Coagulation factor X [1] is 7.7 nM; on Prothrombin, greater than 21000 nM.
Regarding `Nc1noc2ccc(-n3nc(C(F)(F)F)cc3C(=O)Nc3ccc(-c4ccncc4S(N)(=O)=O)cc3F)cc12`, the results for the Ki on Coagulation factor X [1], at Serine protease 1 and on Prothrombin were 0.1 nM, greater than 4.2 µM and 740 nM, respectively. Also, the “concentration doubling aPTT” value in series [3] amounted to 15.5 µM. Also, in the series on Caco-2 [2], the Permeability is 5.4e-07 cm/s.
With `CNCc1nccn1-c1ccc(NC(=O)c2cc(C(F)(F)F)nn2-c2ccc3onc(N)c3c2)c(F)c1`, in [13], the Vd stood at 4.6 L/kg. Besides, the Ki was determined as 0.17 nM at Coagulation factor X [1], 1700 nM on Prothrombin and 0.17 nM on Coagulation factor X [18]. Moreover, in series [14], the Binding is 85.6%. In [3], the “concentration doubling aPTT” value stood at 5.9 µM. Further, the Permeability in the series on Caco-2 [2] was determined as 2e-07 cm/s. This compound also had a clearance in series [15] of 18.3 mL/min/kg. In series [16], this compound registered a bioavailability of 27%. In series [17], this compound gave a half-life of 222 min.
Turning to `Nc1noc2ccc(-n3nc(C(F)(F)F)cc3C(=O)Nc3ccc(-c4ccccc4S(N)(=O)=O)cc3F)cc12`, the Ki on Coagulation factor X [1] is 0.16 nM; on Serine protease 1, greater than 1.6 µM; at Prothrombin, 2300 nM. Besides, the Permeability in the series with Caco-2 [2] is less than 1e-07 cm/s.
Consider `Nc1noc2ccc(-n3nc(C(F)(F)F)cc3C(=O)Nc3ccc(-n4ccnc4CN4CCCC4)cc3F)cc12`, for which the values for the Ki on Coagulation factor X [1] and at Prothrombin were 0.37 nM and 600 nM, respectively. For the same compound, the Permeability in the series with Caco-2 [2] is 2.3e-05 cm/s.
Regarding `CCc1nccn1-c1ccc(NC(=O)c2cc(C(F)(F)F)nn2-c2ccc3onc(N)c3c2)c(F)c1`, at Coagulation factor X [1], the Ki was 0.73 nM. In series [14], this compound came in with a Binding of 95%. In addition, the “concentration doubling aPTT” value in series [3] came to 14.3 µM. Further, the Permeability in the series on Caco-2 [2] amounted to 3.32e-06 cm/s.
In the case of `COc1cc(-n2ccnc2C)ccc1NC(=O)c1cc(C(F)(F)F)nn1-c1ccc2onc(N)c2c1`, the figures for the Ki on Coagulation factor X [1] and on Prothrombin were 2.8 nM and 200 nM, respectively.
With `Cn1ccnc1-c1ccc(NC(=O)c2cc(C(F)(F)F)nn2-c2ccc3onc(N)c3c2)c(F)c1`, the Ki on Coagulation factor X [1] is 0.51 nM; at Serine protease 1, greater than 2.5 µM; at Prothrombin, 34 nM. Further, the “concentration doubling aPTT” value in [3] is 9.4 µM. The Permeability with Caco-2 [2] was 4.69e-06 cm/s.
With `Cc1nccn1-c1ccc(NC(=O)c2cc(C(F)(F)F)nn2-c2ccc3onc(N)c3c2)c(F)c1`, affinity at Coagulation factor X [1] was put at a Ki of 0.7 nM. This compound also gave a Binding in series [14] of 98%. In addition, in series [3], the “concentration doubling aPTT” value was found to be 24.4 µM. Besides, the Permeability with Caco-2 [2] was 7.41e-06 cm/s.
